In brackets after ≈: the same amount, converted by molar mass.

For orientation: IC50 means the point on the concentration scale where inhibition reaches its midpoint. In general, solubility refers to how much of the substance goes into solution per volume. A lower solubility goes with a poorly soluble substance.

For data set [1], the system named is A2780. In words: Growth inhibition of human A2780 cells after 72 hrs by SRB assay. It counts as functional, cell-based. The note with it: A2780, 72 h. On the technique in general: In SRB staining, fixed cells bind dye roughly in proportion to their protein.
Data set [2] deals with OVCAR-8. As to the kind of experiment: Growth inhibition of human OVCAR8 cells after 72 hrs by SRB assay. The data set is classed as functional, cell-based. Conditions: OVCAR-8, 72 h.
Data set [3] is described as follows: Growth inhibition of human A2780cis cells after 72 hrs by SRB assay. It counts as functional, cell-based.
In data set [4] the test system is Plasmodium falciparum. In words: Antiplasmodial activity against Plasmodium falciparum Dd2 by SYBR Green I fluorescence assay. It counts as functional, organism-based.
Data set [5] can be described thus: Aqueous solubility of the compound in phosphate buffer at pH 7.4 measured after 24 hrs by HPLC method. It counts as physicochemical. The method, boiled down:
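Measured in phosphate buffer at pH 7.4 and 37 °C, with the dissolved compound quantified by high-performance liquid chromatography.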

Data set [6] can be described thus: Growth inhibition of SV-40 immortalized human ovarian epithelial cells after 72 hrs by SRB assay.
The subject of data set [7] is A2780 (human). In words: Selectivity index, ratio of IC50 for SV-40 immortalized human ovarian epithelial cells to IC50 for human A2780 cells.
Data set [8] relates to A2780. In words: Growth inhibition of human A2780 cells after 48 hrs by MTT assay. It counts as functional, cell-based. The note with it: A2780, 48 h. In general terms: Formazan colour is commonly taken as a measure of viable cells.
Data set [9] can be described thus: Growth inhibition of SV-40 immortalized human ovarian epithelial cells after 48 hrs by MTT assay.
Data set [10] can be described thus: Growth inhibition of human A2780cis cells after 72 hrs by MTT assay. It counts as functional, cell-based.
Data set [11] deals with Plasmodium falciparum. In words: Antiplasmodial activity against chloroquine sensitive Plasmodium falciparum FCR-3/Gambia assessed as [3H]hypoxanthine incorporation after 72 hrs. The data set is classed as functional, organism-based.
Data set [12] deals with Plasmodium falciparum. As to the kind of experiment: Antiplasmodial activity against chloroquine and artemisinin sensitive Plasmodium falciparum FCR-3/Gambia after 72 hrs. The data set is classed as functional, organism-based.

With `CC1=CC(=O)C=C(C)C1=O`, the 50% inhibitory concentration (IC50) turned out to be 3.2 µM in data set [1]; 5.2 µM in data set [2]; 2.9 µM in data set [3]; 10.4 µM in data set [4]; 5.3 µM in data set [6]. Moreover, the concentration in solution in data set [5] (solubility at 24 h) was 5040 µg/mL (≈ 37 mM). In addition, the selectivity ratio in [7] came to 1.7.

Consider `CC(C)(C)C1=CC(=O)C=CC1=O`, for which the IC50 came to 5.7 µM in data set [1]; 10 µM in data set [2]; 4.9 µM in [3]; 15.6 µM in [4]; 10.3 µM in [6]. Also, the selectivity ratio in data set [7] was 1.8.

With `CC1=CC(=O)C(C(C)(C)C)=CC1=O`, the 50% inhibitory concentration (IC50) in [1] is 7.5 µM; in [2] it was 13.5 µM; in data set [3], 7.9 µM; in data set [4], 19.7 µM; in data set [6], 55.8 µM. The selectivity ratio in data set [7] was 7.5.

On to `CC1=C(N)C(=O)C(C(C)C)=CC1=O`, for which the IC50 in [1] was determined as 19.9 µM; in data set [2] it was 35.1 µM; in data set [3] it was 19.3 µM; in data set [4], 19.3 µM; in data set [6], 139 µM. Further, the selectivity ratio in [7] stood at 7.1.

`CC(C)(C)C1=CC(=O)C=C(C(C)(C)C)C1=O`: the 50% inhibitory concentration (IC50) in data set [1] is 24.6 µM; in data set [2], 37.4 µM; in data set [3], 31.1 µM; in data set [4], 29.5 µM; in [6], 51.5 µM.

`CC(C)(C)C1=CC(=O)C(C(C)(C)C)=CC1=O`: the IC50 in data set [1] turned out to be 34 µM; in data set [2], 51.2 µM; in [3] it was 42.5 µM; in data set [4], 4.2 µM; in data set [6] it was 117 µM.

Turning to `CC1=CC(=O)C(Nc2ccc(F)cc2)=CC1=O`, the half-inhibitory concentration (IC50) amounted to 15 µM in data set [1]; 32 µM in data set [2]; 21.8 µM in [3]; 100 µM in data set [4]; 20.2 µM in [6]. Also, in data set [7], the selectivity ratio is 1.3.

For `CC1=CC(=O)C(N(C)C)=CC1=O`, the IC50 in data set [1] amounted to 6.2 µM; in data set [2], 5.6 µM; in data set [3], 4.7 µM; in data set [4] it was 9.9 µM; in [6], 7.9 µM. The compound further came in with a solubility at 24 h in [5] of 8320 µg/mL (≈ 50.4 mM). The selectivity ratio in data set [7] came to 1.7.

Take `Cc1cc(O)c(C(C)C)cc1O`: the IC50 worked out at 3.1 µM in data set [1]; 8.9 µM in data set [2]; 9.8 µM in [3]; 15.9 µM in data set [4]; 14 µM in data set [6]. Moreover, the selectivity ratio in data set [7] came to 4.5.

On to `Cc1cc(O)cc(C)c1O`, for which the IC50 in data set [1] stood at 3.6 µM; in data set [2], 8.3 µM; in [3], 3.6 µM; in [4] it was 15.4 µM; in data set [6], 7.8 µM. In addition, in data set [7], the selectivity ratio was determined as 2.1.

On to `CC(C)(C)CC(C)(C)C1=CC(=O)C(C(C)(C)CC(C)(C)C)=CC1=O`, for which the IC50 is 44.2 µM in data set [1]; 56.5 µM in data set [2]; 51.8 µM in data set [3]; 116 µM in [4]; above 200 µM in data set [6]. Moreover, the selectivity ratio in [7] is above 4.6.

Take `CNC1=C(C)C(=O)C=C(C(C)C)C1=O`: the IC50 in data set [1] is 14 µM; in data set [2], 12.9 µM; in data set [3], 7.3 µM; in [4], 52.7 µM; in data set [6], 36.8 µM. Besides, the selectivity ratio in data set [7] is 5.

For `Cc1c(O)c(Br)c(C(C)C)c(O)c1Br`, the IC50 in [1] turned out to be 3.4 µM; in data set [2], 11.6 µM; in data set [3], 4.8 µM; in data set [4], 25.6 µM; in data set [6], 11 µM. Moreover, the selectivity ratio in [7] is 3.2.

As for `CCC(C)(C)C1=CC(=O)C(C(C)(C)CC)=CC1=O`, the IC50 in data set [1] is 36.1 µM; in data set [2], 54.2 µM; in data set [3] it was 48.8 µM; in [4], 78.8 µM; in [6], above 200 µM. In data set [7], the selectivity ratio was above 5.

For the compound `CC1=C(Cl)C(=O)C(C(C)(C)C)=C(Cl)C1=O`, the IC50 in data set [1] stood at 4.5 µM; in [2], 6 µM; in data set [3] it was 4.2 µM; in data set [4] it was 16.2 µM; in data set [6] it was 3.1 µM. Moreover, the selectivity ratio in [7] is below 1.

For the compound `Cc1cc(O)c(C(C)(C)C)cc1O`, the IC50 stood at 6.4 µM in [1]; 12.2 µM in data set [2]; 11.5 µM in [3]; 17.9 µM in data set [4]; 85.6 µM in data set [6]. In addition, the selectivity ratio in data set [7] was found to be 13.4.

As for `CCNC1=C(C)C(=O)C=C(C(C)C)C1=O`, the IC50 is 12.6 µM in [1]; 16 µM in data set [2]; 9.6 µM in data set [3]; 11.1 µM in data set [4]; 30.3 µM in data set [6]. For the same compound, the selectivity ratio in data set [7] came out at 3.1.

In the case of `CC1=C(N(C)C)C(=O)C=CC1=O`, the IC50 in data set [1] was determined as 16.7 µM; in data set [2], 35.6 µM; in data set [3] it was 20.5 µM; in [4] it was 191 µM; in [6] it was 28.2 µM. Moreover, the selectivity ratio in [7] came out at 1.3.

As for `CC1=CC(=O)C=CC1=O` [Cresoquinone], the IC50 was 12.1 µM in data set [1], 13.4 µM in data set [2], 11.8 µM in data set [3] and 6 µM in data set [6]. In addition, in data set [7], the selectivity ratio is below 1.

Turning to `CC1=C(Br)C(=O)C(C(C)C)=C(Br)C1=O` [Dibromothymoquinone], the IC50 is 4.9 µM in [1]; 3.6 µM in data set [2]; 5.3 µM in [3]; 30 µM in [4]; 7.3 µM in data set [6]. Further, the selectivity ratio in data set [7] was 1.5.

Regarding `Cc1cc(O)ccc1O` [METHYLHYDROQUINONE], the IC50 in data set [1] came to 5.7 µM; in [2] it was 6.2 µM; in [3], 4.7 µM; in data set [4], 134 µM; in data set [6], 6.3 µM.

Consider `CC(=O)O[C@H]1C(=O)[C@@]2(C)[C@H]([C@H](OC(=O)c3ccccc3)[C@]3(O)C[C@H](OC(=O)[C@H](O)[C@@H](NC(=O)c4ccccc4)c4ccccc4)C(C)=C1C3(C)C)[C@]1(OC(C)=O)CO[C@@H]1C[C@@H]2O` [PACLITAXEL], for which the IC50 in [1] is 0.009 µM; in [2], 0.01 µM; in data set [8], 0.05 µM; in data set [9] it was 0.03 µM; in data set [10], 0.003 to 0.004 µM; in [11], 0.003 to 0.006 µM.

With `CC1=CC(=O)C(C(C)C)=CC1=O` [THYMOQUINONE], the IC50 came out at 1.2 µM in [12]; 7.9 µM in data set [1]; 11.6 µM in data set [2]; 7.8 µM in data set [3]; 25 µM in [4]; 17.8 µM in data set [6]. The compound further registered a solubility at 24 h in data set [5] of 468 µg/mL (≈ 2.85 mM).

The record behind these values is ChEMBL document CHEMBL4184306 (Bioorg Med Chem Lett, 2018).
